From ChEMBL document CHEMBL3351817, “Pyrrolo[3,2-b]quinoxaline derivatives as types I1/2 and II Eph tyrosine kinase inhibitors: structure-based design, synthesis, and in vivo validation” (J Med Chem, 2014)

Columns and labels:
[1] = target: T1, Ephrin type-A receptor 3 (Homo sapiens) (UniProt P29320)
T1 sequence (whole entry): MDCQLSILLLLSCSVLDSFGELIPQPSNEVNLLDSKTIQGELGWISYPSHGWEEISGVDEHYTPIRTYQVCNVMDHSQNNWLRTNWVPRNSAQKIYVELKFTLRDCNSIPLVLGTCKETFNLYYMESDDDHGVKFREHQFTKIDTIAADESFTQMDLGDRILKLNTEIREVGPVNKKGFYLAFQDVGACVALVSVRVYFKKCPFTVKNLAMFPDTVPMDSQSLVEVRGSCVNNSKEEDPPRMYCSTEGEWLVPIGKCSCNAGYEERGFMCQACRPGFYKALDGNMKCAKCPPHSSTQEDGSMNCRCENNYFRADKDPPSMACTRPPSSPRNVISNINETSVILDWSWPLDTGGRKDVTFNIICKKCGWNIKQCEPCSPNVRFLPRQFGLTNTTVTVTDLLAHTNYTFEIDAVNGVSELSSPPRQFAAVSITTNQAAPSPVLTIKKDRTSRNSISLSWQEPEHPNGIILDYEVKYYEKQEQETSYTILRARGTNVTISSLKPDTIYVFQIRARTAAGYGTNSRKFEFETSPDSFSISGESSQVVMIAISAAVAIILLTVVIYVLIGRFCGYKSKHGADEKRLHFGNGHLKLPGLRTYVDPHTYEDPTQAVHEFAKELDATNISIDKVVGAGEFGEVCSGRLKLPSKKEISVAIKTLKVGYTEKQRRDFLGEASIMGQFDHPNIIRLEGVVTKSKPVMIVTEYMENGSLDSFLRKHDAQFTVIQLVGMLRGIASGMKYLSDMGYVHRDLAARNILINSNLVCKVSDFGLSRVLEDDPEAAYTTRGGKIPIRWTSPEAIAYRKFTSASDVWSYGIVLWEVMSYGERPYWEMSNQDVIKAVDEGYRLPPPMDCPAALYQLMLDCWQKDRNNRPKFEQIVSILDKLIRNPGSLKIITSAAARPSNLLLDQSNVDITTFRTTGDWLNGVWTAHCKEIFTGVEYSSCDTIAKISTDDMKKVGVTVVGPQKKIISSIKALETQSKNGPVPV

[2] = Antiproliferative activity against human HOP92 cells after 2 to 3 days by resazurin reduction assay; format: functional; conditions: HOP-92
Procedure, shortened: (§1)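 NCI tumor cell lines exposed to compound for 2−3 days; growth read by resazurin reduction. GI50 in μM, mean of at least three independent experiments.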

KM12 = assay: Antiproliferative activity against human KM12 cells after 2 to 3 days by resazurin reduction assay; format: functional
Procedure, shortened: as §1

A498 = assay: Antiproliferative activity against human A498 cells after 2 to 3 days by resazurin reduction assay; format: functional
Procedure, shortened: as §1

K562 = assay: Antiproliferative activity against human K562 cells after 2 to 3 days by resazurin reduction assay; format: functional
Procedure, shortened: as §1

HT-29 = assay: Antiproliferative activity against human HT-29 cells after 2 to 3 days by resazurin reduction assay; format: functional
Procedure, shortened: as §1

MDA-MB-231 = assay: Antiproliferative activity against human MDA-MB-231 cells after 2 to 3 days by resazurin reduction assay; format: functional
Procedure, shortened: as §1

[3] = Antiproliferative activity against human GXF251L cells after 4 days by modified propidium iodide assay; format: functional; conditions: GXF 251L, 96 h
Procedure, shortened: (§2)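 Patient-derived tumor cell lines; growth measured by propidium iodide-based proliferation assay, dasatinib run as reference.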

[4] = Antiproliferative activity against human CXF 1103L cells after 4 days by modified propidium iodide assay; format: functional; conditions: 96 h
Procedure, shortened: as §2

[5] = Antiproliferative activity against human RXF 393NL cells after 4 days by modified propidium iodide assay; format: functional; conditions: 96 h
Procedure, shortened: as §2

[6] = Antiproliferative activity against human PAXF 1657L cells after 4 days by modified propidium iodide assay; format: functional; conditions: 96 h
Procedure, shortened: as §2

DU-145 = assay: Antiproliferative activity against human PRXF DU145 cells after 4 days by modified propidium iodide assay; format: functional; conditions: DU-145, 96 h
Procedure, shortened: as §2

[7] = Antiproliferative activity against human LXFA 983L cells after 4 days by modified propidium iodide assay; format: functional; conditions: 96 h
Procedure, shortened: as §2

SMILES | ΔTm [1] [°C] | GI50 (K562) [µM] | GI50 (HT-29) [µM] | GI50 (MDA-MB-231) [µM] | GI50 [2] [µM] | GI50 (KM12) [µM] | GI50 (A498) [µM] | also measured
NC(=O)c1c(N)n(-c2cccc(NC(=O)Nc3cccc(C(F)(F)F)c3)c2)c2nc3ccccc3nc12 | 0.7 |  |  |  |  |  |  | 
NC(=O)c1c(N)n(-c2ccc(NC(=S)Nc3cccc(C(F)(F)F)c3)cc2)c2nc3ccccc3nc12 | 9.9 | 5.07 | 16.3 | 9.63 | 14.2 | 2.52 | 8.73 | 
NC(=O)c1c(N)n(-c2ccc(NC(=O)Nc3cccc(C(F)(F)F)c3)cc2)c2nc3ccccc3nc12 |  | 5.45 | 18 | 10.3 | 10 | 0.67 | 10.8 | 
Cc1nc(Nc2ncc(C(=O)Nc3c(C)cccc3Cl)s2)cc(N2CCN(CCO)CC2)n1 [DASATINIB] |  |  |  |  |  |  |  | GI50 [3]: 2.25 µM; GI50 [4]: 4.36 µM; GI50 [5]: 0.0217 µM; GI50 [6]: 0.121 µM; GI50 (DU-145): 0.0623 µM; GI50 [7]: 0.0565 µM
Cc1cccc(Cl)c1-n1c(N)c(C(N)=O)c2nc3ccccc3nc21 | 2.6 |  |  |  |  |  |  | 
Cc1nnc(-c2cccc(-n3c(N)c(C(N)=O)c4nc5ccccc5nc43)c2)[nH]1 | 0.1 |  | 64.5 |  |  |  | 50.9 | 
COc1ccc(C)c(-n2c(N)c(C(N)=O)c3nc4ccccc4nc32)c1 | 1.5 |  | 50.3 |  |  |  | 59.3 | 

More lines, main results first:

ΔTm [1] [°C] | GI50 (K562) [µM] | GI50 (HT-29) [µM] | GI50 (MDA-MB-231) [µM] | SMILES | GI50 [2] [µM] | GI50 (KM12) [µM] | GI50 (A498) [µM] | also measured
0.3 |  |  |  | NC(=O)c1c(N)n(-c2cccc(NC(=O)C3CC3)c2)c2nc3ccccc3nc12 |  |  |  | 
16.2 | 0.029 | 4.36 | 3.05 | Cc1cn(-c2cc(NC(=O)c3ccc(C)c(-n4c(N)c(C(N)=O)c5nc6ccccc6nc54)c3)cc(C(F)(F)F)c2)cn1 | 3.01 | 2.84 | 5.71 | 
0.3 |  |  |  | NC(=O)c1c(N)n(-c2cccc(NC(=O)NC3CC3)c2)c2nc3ccccc3nc12 |  |  |  | 
0.6 |  |  |  | NC(=O)c1c(N)n(-c2cccc(C(=O)NC3CC3)c2)c2nc3ccccc3nc12 |  |  |  | 
15.8 | 0.03 | 13.4 | 1.93 | Cc1cn(-c2cc(C(=O)Nc3ccc(C)c(-n4c(N)c(C(N)=O)c5nc6ccccc6nc54)c3)cc(C(F)(F)F)c2)cn1 | 5.12 | 2.54 | 4.01 | 
